Source: PubChem BioAssay
KCNQ1 act: potentiators or activators of human KCNQ1 potassium channel; CHO-K1 KCNQ1, thallium flux FluxOR fluorescence; stronger effect = higher value; P51787; B-score at 10 µM; AID 2648; 0.35% of 310,000 active;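 active means fluorescence ratio B-score, a plate-corrected score, at least three library SD, with initial intensity B-score within 5 SD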
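Assay system: stable KCNQ1 CHO-K1 line; medium: assay buffer, equal DMSO in all wells; timing: 90 min dye loading and 20 min compound exposure, both at room temperature; technique: kinetic FluxOR thallium fluorescence, 10-s 1-Hz baseline, 110-s post-stimulus read; read-out basis: B score of baseline-normalized fluorescence ratio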
KCNQ1 inh: inhibitors of human KCNQ1 potassium channel. P51787. CHO-K1 KCNQ1, FluxOR thallium flux fluorescence; stronger effect = higher value. B-score at 10 µM. 1.3% of 310,000 active;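 active means compounds whose thallium flux B-score, printed positive for inhibition, exceeds three library SD while starting fluorescence stays within three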;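 further: channel opened by potassium depolarization with thallium stimulus after 20 min compound exposure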
KCNK9 inh: human KCNK9 channel inhibition | B-score at 10 µM | HEK293 KCNK9, FluxOR thallium flux fluorescence; stronger effect = lower value | Q9NPC2 | 1.2% of 310,000 active;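 active means ratio B-score over 3 SD below the library mean, with starting fluorescence within 5 SD of its mean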;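 further: negative B-score means less thallium flux so channel inhibition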
hERG rescue: compounds protecting human hERG from proarrhythmic drug block; activation (rescue from dofetilide block), less the hit threshold, % at 10 µM; 0.51% of 310,000 active; CHO-hERG, FluxOR thallium flux, dofetilide IC70 present; Q12809;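 active means activation above the mean of controls blocked by dofetilide plus 5 SD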;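 further: thallium influx through hERG after potassium depolarization seen as dye fluorescence rise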
KCNK3 inh: human KCNK3 channel inhibition, primary screen. CHO-KCNK3 thallium flux, FluxOR fluorescence; stronger effect = lower value. B-score at 10 µM. 0.84% of 340,000 active. AID 602410;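 active means B-score under library mean minus 4 SD, starting fluorescence ratio at most library mean plus 5 SD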;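 further: more negative B-score means stronger inhibition of thallium flux through KCNK3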
Kir21 block: blocks the mouse Kir2.1 inward-rectifier potassium channel. P35561. HEK293-Kir2.1, FluxOR thallium flux fluorescence; stronger effect = lower value. B-score at 10 µM. 0.85% of 310,000 active;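 active means fluorescence ratio B-score at or below minus 3 SD of library scores, with starting-brightness B-score within 2 SD, cut at about -4.2 in these data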;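 further: channel flux triggered by added potassium and thallium sulfate stimulus; B-score of peak minus minimum fluorescence over baseline after thallium stimulus; more negative B-score means stronger Kir2.1 block with less thallium influx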
KCNK3 confirm: confirmation of human KCNK3 two-pore domain potassium channel inhibitors; shares compounds with KCNK3 inh; CHO-KCNK3 thallium flux, FluxOR fluorescence; 0% buffer, 100% carvedilol maximal block; ratio percent of control, % at 10 µM; 99% of 2,400 active;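 active means ratio percent of control, averaged over triplicates, above buffer control mean plus 5 SD, cut at about 64% in these data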;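 further: ratio is the fluorescence rise from min to max over baseline after thallium stimulus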
KCNK3 noninduced: counter-screen for KCNK3 inhibitors: effect in non-induced cells. 40% of 2,400 active. shares compounds with KCNK3 inh. non-induced KCNK3 parental cells, FluxOR thallium flux; stronger effect = lower value. AID 651747. thallium flux ratio (lower = more inhibition) at 10 µM;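 active means thallium flux ratio, averaged over three wells, more than 5 SD below the buffer control mean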;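 further: host cells are CHO cells without KCNK3 induction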
Numbers stand for hits; – = inactive; · = no result given. The list is not random: actives were taken first. Their share in the collection is about 3.7%.

SMILES	KCNQ1 act	KCNQ1 inh	KCNK9 inh	hERG rescue	KCNK3 inh	Kir21 block	KCNK3 confirm	KCNK3 noninduced
O=C(COC(=O)c1c(Cl)ccc(Cl)c1Cl)NCC1CCCO1 (stereo not drawn)	·	·	·	·	–	·	·	·
Oc1ccccc1/C=N/Nc1cccc2cccnc12	–	–	–	–	-11	–	98	–
O=C(c1cc(-c2cccc(O)c2)on1)N1CCCCCC1	–	–	–	–	-11	–	68	–
COc1ccc(OC)c(-c2csc(NC(=O)c3ccc4c(c3)OCO4)n2)c1	–	–	–	–	-9.3	–	92	–
O=C(COc1coc(CN2CCc3ccccc3C2)cc1=O)Nc1ccccc1F	–	–	–	–	–	–	·	·
COc1cc(CNc2ncc(-c3ccc(Cl)cc3)n2C)cc(OC)c1OC	–	–	–	–	–	–	·	·
COc1cc(N2CCCC2)c(OC)cc1/C=C(/C#N)c1ccc(Br)cc1	–	–	–	–	–	–	·	·
COCCCNC(=O)C1Cc2cc(S(=O)(=O)N3CCCC3)ccc2N1C(C)=O (stereo not drawn)	–	–	–	–	–	–	·	·
CCOC(=O)CSc1nc2ccccc2c(=O)n1CC1CCCC1	–	–	–	–	-11	–	116	0.15
FC(F)(F)c1ccccc1NC(=S)Nc1cccc(Cl)c1	–	8	–	–	-9.6	–	93	–
C(=N\N1CCN(C2c3ccccc3-c3ccccc32)CC1)/c1cccnc1	–	–	–	–	-10	–	85	–
CCN(CC(=O)Nc1c(F)cccc1F)C(=O)C1CC(=O)N(CCc2ccccc2)C1 (stereo not drawn)	–	–	–	–	–	–	·	·
CCOc1ccccc1/C=N/NC(=O)Cc1csc(Nc2cccc(C(F)(F)F)c2)n1	–	–	–	–	-8.7	–	131	0.15
COc1ccc(CNC(=O)c2csc(Cc3ccccc3)n2)cc1	–	–	–	–	–	–	·	·
CCOc1ccccc1C(=O)NCC(=O)OCCOc1cccc(Cl)c1	–	–	–	–	-10	–	100	–
Cc1cccc(C(=O)Nc2cc(NC(=O)c3cccs3)ccc2C)c1	–	–	–	–	-9.73	–	112.0	–
COc1cccc(CN(C)C(=O)c2ccc(COc3ccc(Cl)cc3)cc2)c1OC	–	–	–	–	-11.2	–	134.0	0.148
CCN(CC(=O)NCc1ccc(Cl)cc1)C(=O)Cc1ccc(OC)cc1	–	–	–	–	–	–	·	·
CCSc1nnc(-c2ccc(Cl)cc2)c2ccccc12	–	–	–	–	–	–	·	·
CN(CC(=O)Nc1ccc(F)cc1Cl)Cc1cccs1	–	–	–	–	-9.5	–	85	–
Cc1nc2sc(-c3ccccc3)cc2c(=O)n1/N=C/N(C)C	–	–	–	–	–	–	·	·
N#CCC(=O)Nc1ccc(C(=O)OCC(=O)Nc2ccc3ccccc3c2)cc1	·	·	·	·	–	·	·	·
CCn1c(N2CCN(S(=O)(=O)c3ccc(F)cc3)CC2)nc2ccccc21	–	–	–	–	–	–	·	·
Oc1ccc(NCc2ccccc2OCc2ccccc2F)cc1	–	–	–	–	–	–	·	·
CC(C)CCn1c(=O)c2ccccc2n2c(CCl)nnc12	–	–	–	–	–	–	·	·
SMILES	KCNQ1 act	KCNQ1 inh	KCNK9 inh	hERG rescue	KCNK3 inh	Kir21 block	KCNK3 confirm	KCNK3 noninduced
COc1ccccc1-c1nc(C#N)c(N2CCCCCC2)o1	–	–	–	–	–	–	·	·
O=C(CSc1ccc(Cl)cc1)N1CCC(c2nc3ccccc3s2)CC1	–	–	–	–	-8.84	–	126.7	0.156
COc1cccc(CN2CCN(S(=O)(=O)c3ccc(Cl)s3)CC2)c1	–	–	–	–	-9.22	–	116.3	0.127
CCn1c2ccccc2c2cc(NC(=O)CN3CCCC3)ccc21	–	–	–	–	–	–	·	·
Cc1nn2c(NCc3ccccn3)cc(C(C)C)nc2c1-c1ccccc1	–	–	–	–	–	–	·	·
COc1ccc(OC)c(-c2csc(NC(=O)Cc3cccs3)n2)c1	–	–	–	–	-8.8	–	85	–
